Assay results reported in ChEMBL document CHEMBL2203235, “Optimization of a natural product-based class of γ-secretase modulators” (J Med Chem, 2012).
Values belong to the molecule of their own block, whether it stands above or below them.

How the values were obtained:
[1] = Modulation of gamma secretase in CHO-2B7 cells assessed as reduction in amyloid beta 40 level after 5 hrs by MSD ELISA; type: cell-based; details: Cricetulus griseus, CHO-2B7, 5 h
Liver microsomes [2] = test: Metabolic stability in human liver microsomes assessed as compound remaining at 1 uM at 60 mins by LC/MS/MS analysis in absence of NADPH; type: ADME, Microsome; details: microsomes, 1 h, 1 µM
Procedure, shortened: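 Human liver microsomes were run without NADPH as a qualitative read of susceptibility to enzymatic hydrolysis. The read-out was percent parent remaining at 60 min.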

[3] = Ratio of drug uptake in brain to plasma in CD1 mouse at 1 mg/kg, iv at 2 hrs; type: ADME, organism-based; design: dose 1 mg/kg, route intravenous; details: brain and plasma, read-out: BPR
Procedure, shortened: (§1)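 Screen of CNS penetration: CD-1 mice were dosed IV and plasma and brain concentrations were measured. Brain-to-plasma ratio was calculated, mostly at 6 h post dose, with one compound sampled at 2 h.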

Liver microsomes [4] = test: Metabolic stability in human liver microsomes at 1 uM after 60 mins by LC/MS/MS analysis; details: 1 h
[5] = Plasma concentration in CD1 mouse at 1 mg/kg, iv at 2 hrs; type: ADME, organism-based; design: dose 1 mg/kg, route intravenous; procedure, shortened: as §1
[6] = Drug uptake in CD1 mouse brain at 1 mg/kg, iv at 2 hrs; type: ADME, organism-based; design: dose 1 mg/kg, route intravenous; details: read-out: Drug uptake; procedure, shortened: as §1
[7] = Modulation of gamma secretase in CHO-2B7 cells assessed as reduction in amyloid beta 42 level after 5 hrs by MSD ELISA; type: cell-based; details: Cricetulus griseus, CHO-2B7, 5 h
[8] = Modulation of gamma-secretase assessed as reduction in amyloid beta 40 level by cell based assay
[9] = Modulation of gamma-secretase assessed as reduction in amyloid beta 42 level by cell based assay
[10] = Modulation of gamma-secretase assessed as increase in amyloid beta 38 level by cell based assay
[11] = Clearance in CD1 mouse at 1 mg/kg, iv; details: in vivo
[12] = Drug uptake in CD1 mouse brain at 1 mg/kg, iv at 6 hrs
[13] = Inhibition of gamma secretase in CHO-2B7 cells assessed as reduction in total amyloid beta level after 5 hrs by MSD ELISA; type: cell-based; details: Cricetulus griseus, CHO-2B7, 5 h
in vivo [14] = details: CD1, mouse, po, 30 mg/kg
[15] = Ratio of drug uptake in brain to plasma in CD1 mouse at 1 mg/kg, iv at 6 hrs; details: brain and plasma
[16] = Plasma concentration in CD1 mouse at 30 mg/kg, ip at 6 hrs; type: ADME, organism-based; design: dose 30 mg/kg, route intraperitoneal
Procedure, shortened: (§2)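 CD-1 mice received a single IP or PO dose (n = 12 per group) and were sampled at 6 h. Plasma and brain drug concentrations were measured in μM. Aβ42, Aβ40 and Aβ38 in brain homogenate are expressed as percent lowering versus vehicle. Statistical significance was assessed against vehicle.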

CHO [17] = test: Modulation of gamma secretase in CHO cells expressing human APP assessed as reduction amyloid beta (1 to 38) level at 3 uM after 6 hrs by LC/MS/MS analysis relative to control; type: cell-based; design: scale not given: the % may be the effect or the level left; details: Cricetulus griseus
Procedure, shortened: (§3)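 Cells were treated at 3 μM or 2 μM. Secreted Aβ peptides (Aβ37, 38, 39, 40, 42) were quantified by immunoprecipitation followed by LC/MS/MS. Changes are expressed relative to vehicle-treated cells.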

SUP-T1 = test: Inhibition of notch-mediated NICD release in human SUP-T1 cells at 4 uM after 18 hrs by immunoblotting assay; type: cell-based
Mus musculus [18] = test: Antialzheimer activity in CD1 mouse assessed as reduction in amyloid beta 40 level at 30 mg/kg, ip at 6 hrs relative to vehicle-treated control; type: functional; design: scale not given: the % may be the effect or the level left; details: route intraperitoneal; procedure, shortened: as §2
Mus musculus [19] = test: Antialzheimer activity in CD1 mouse assessed as reduction in amyloid beta 38 level at 100 mg/kg, ip at 6 hrs relative to vehicle-treated control; type: functional; design: scale not given: the % may be the effect or the level left; details: route intraperitoneal; procedure, shortened: as §2
Mus musculus [20] = test: Antialzheimer activity in CD1 mouse assessed as reduction in amyloid beta 38 level at 30 mg/kg, ip at 6 hrs relative to vehicle-treated control; type: functional; design: scale not given: the % may be the effect or the level left; details: route intraperitoneal; procedure, shortened: as §2
[21] = Drug uptake in CD1 mouse brain at 30 mg/kg, ip at 6 hrs; type: ADME, organism-based; design: dose 30 mg/kg, route intraperitoneal; details: read-out: Drug uptake; procedure, shortened: as §2
CHO [22] = test: Modulation of gamma secretase in CHO cells expressing human APP assessed as increase in amyloid beta (1 to 39) level at 3 uM after 6 hrs by LC/MS/MS analysis relative to control; type: cell-based; details: Cricetulus griseus; procedure, shortened: as §3
[23] = Modulation of gamma secretase in CHO-2B7 cells assessed as reduction in amyloid beta 38 level after 5 hrs by MSD ELISA; type: cell-based; details: Cricetulus griseus, CHO-2B7, 5 h
in vivo [24] = details: CD1, mouse, po, 30 mg/kg; remark: listed apart in the source
Mus musculus [25] = test: Antialzheimer activity in CD1 mouse assessed as reduction in amyloid beta 42 level at 30 mg/kg, ip at 6 hrs relative to vehicle-treated control; type: functional; design: scale not given: the % may be the effect or the level left; details: route intraperitoneal; procedure, shortened: as §2
[26] = Volume of distribution in CD1 mouse at 1 mg/kg, iv; details: in vivo
CHO [27] = test: Modulation of gamma secretase in CHO cells expressing human APP assessed as amyloid beta (1 to 40) level at 3 uM after 6 hrs by LC/MS/MS analysis (reference value: 10.2 ng); type: cell-based; details: Cricetulus griseus; procedure, shortened: as §3
[28] = Plasma concentration in CD1 mouse at 100 mg/kg, ip at 6 hrs; type: ADME, organism-based; design: dose 100 mg/kg, route intraperitoneal; procedure, shortened: as §2
[29] = Plasma concentration in CD1 mouse at 1 mg/kg, iv at 6 hrs
CHO [30] = test: Modulation of gamma secretase in CHO cells expressing human APP assessed as amyloid beta (1 to 42) level at 3 uM after 6 hrs by LC/MS/MS analysis (reference value: 0.6 ng); type: cell-based; details: Cricetulus griseus; procedure, shortened: as §3
CHO [31] = test: Modulation of gamma secretase in CHO cells expressing human APP assessed as increase in amyloid beta (1 to 37) level at 3 uM after 6 hrs by LC/MS/MS analysis relative to control; type: cell-based; details: Cricetulus griseus; procedure, shortened: as §3
Mus musculus [32] = test: Antialzheimer activity in CD1 mouse assessed as reduction in amyloid beta 42 level at 100 mg/kg, ip at 6 hrs relative to vehicle-treated control; type: functional; design: scale not given: the % may be the effect or the level left; details: route intraperitoneal; procedure, shortened: as §2
[33] = Half life in CD1 mouse at 1 mg/kg, iv; details: in vivo
[34] = Ratio of drug uptake in brain to plasma in CD1 mouse at 30 mg/kg, po at 6 hrs; details: brain and plasma
[35] = Drug uptake in CD1 mouse brain at 100 mg/kg, ip at 6 hrs; type: ADME, organism-based; design: dose 100 mg/kg, route intraperitoneal; details: read-out: Drug uptake; procedure, shortened: as §2
Mus musculus [36] = test: Antialzheimer activity in CD1 mouse assessed as reduction in amyloid beta 40 level at 100 mg/kg, ip at 6 hrs relative to vehicle-treated control; type: functional; design: scale not given: the % may be the effect or the level left; details: route intraperitoneal; procedure, shortened: as §2
CHO-2B7 = test: Modulation of gamma secretase in CHO-2B7 cells assessed as reduction in amyloid beta 42 level at 4 uM after 5 hrs by MSD ELISA; type: cell-based; design: scale not given: the % may be the effect or the level left; details: Cricetulus griseus

IC50 [1]: 7900 nM
Stability (Liver microsomes [2]): 123%
Kp at 2 h [3]: 0.09
Stability (Liver microsomes [4]): Stable
concentration at 2 h [5]: 326 nM
concentration at 2 h [6]: 30 nM
IC50 [7]: 260 nM
SMILES: CC(C)[C@@H](OC(=O)N1CCC1)[C@H]1C[C@@H](C)[C@H]2[C@H](O1)[C@H](O)[C@@]1(C)[C@@H]3CC[C@H]4C(C)(C)[C@@H](O[C@H]5CNCCO5)CC[C@@]45C[C@@]35CC[C@]21C

SMILES: CC(=O)O[C@@H]([C@H]1C[C@@H](C)C2=C(O1)[C@H](O)[C@@]1(C)[C@@H]3CC[C@H]4C(C)(C)[C@@H](O[C@@H]5OC[C@@H](O)[C@H](O)[C@H]5O)CC[C@@]45C[C@@]35CC[C@]21C)C(C)(C)O
IC50 [8]: 2700 nM
IC50 [9]: 100 nM
IC50 [10]: 61 nM

clearance [11]: 4.83 mL/min/kg
concentration at 6 h [12]: 9 nM
IC50 [13]: 12000 nM
bioavailability (in vivo [14]): 19%
Kp at 6 h [15]: 0.26
concentration at 6 h [16]: 2200 nM
IC50 [1]: 9900 nM
concentration at 6 h [21]: 1600 nM
IC50 [23]: 380 nM
Cmax (in vivo [24]): 3600 nM
Vd [26]: 0.42 L/kg
Stability (Liver microsomes [4]): Stable
concentration at 6 h [28]: 12000 nM
concentration at 6 h [29]: 35 nM
half-life [33]: 2.5 h
Kp at 6 h [34]: 0.4
IC50 [7]: 270 nM
concentration at 6 h [35]: 23000 nM
SMILES: CCO[C@@H]([C@H]1C[C@@H](C)[C@H]2[C@H](O1)[C@H](O)[C@@]1(C)[C@@H]3CC[C@H]4C(C)(C)[C@@H](O[C@H]5CN(CCOC)CCO5)CC[C@@]45C[C@@]35CC[C@]21C)C(C)(C)O
Activity (CHO [17]): 58%
inhibition (SUP-T1): 0%
Activity (Mus musculus [18]): 8%
Activity (Mus musculus [19]): 31%
Activity (Mus musculus [20]): 4%
Activity (CHO [22]): 310%
Activity (Mus musculus [25]): 7%
Activity (CHO [27]): 6.2 ng
Activity (CHO [30]): Below limit of detection
Activity (CHO [31]): 50%
Activity (Mus musculus [32]): 46%
Activity (Mus musculus [36]): 30%

IC50 [7]: 70 nM
SMILES: C[C@@H]1C[C@H]([C@H](O)C(C)(C)O)O[C@H]2[C@H]1[C@@]1(C)CC[C@@]34C[C@@]35CC[C@H](O[C@H]3CN(C(=O)CC6CC6)CCO3)C(C)(C)[C@@H]5CC[C@H]4[C@]1(C)[C@H]2O
Activity (CHO-2B7): 40%
